What was measured:
[1] = tested on: phosphorylation of p70S6K (Thr389); experiment: Immunoblot for phospho- and total p70S6K in K7M2 cells; type: cell-based, murine; details: concentrations as low as 0.1μM, 4 hours, immunoblot (Fig 3A)
[2] = tested on: phosphorylation of p70S6K (Thr389); experiment: Immunoblot for phospho- and total p70S6K in MG63.3 cells; type: cell-based, human; details: concentrations as low as 0.1μM, 4 hours, immunoblot (Fig 3A)
[3] = Single rapamycin dose pharmacokinetic study, whole blood levels; type: in vivo, mice
Method in brief: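 Naive female athymic nude mice, 8-10 weeks old, received a single 5mg/kg IP dose (n=3 per condition). Whole blood was sampled at 0, 1, 2, 6, 24 and 48 h and quantified by validated LC/MS/MS. Parameters were derived noncompartmentally: Cmax and trough read directly from the data, AUC by the log-linear trapezoidal method.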

K7M2 cells [4] = experiment: In vitro ds-SL-mCherry reporter expression; type: cell-based, murine; details: 1μM rapamycin, 5 days in culture (Fig 4A)
MG63.3 cells [5] = experiment: In vitro ds-SL-mCherry reporter expression; type: cell-based, human; details: 1μM rapamycin, 5 days in culture (Fig 4B)
K7M2 cells [6] = experiment: Ex vivo lung culture metastatic outgrowth, K7M2; type: cell-based, murine
Method in brief: (§1)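 Tumor cells were tail-vein injected, and lung sections were then cultured ex vivo. K7M2 cells were grown in female BALB/c mice and MG63.3 in female SCID-beige mice, 8-10 weeks old. Culture media held a final 0.1uM or 1uM rapamycin, or volume-matched DMSO, refreshed every 2 days. Eight sections were imaged per condition. Burden was total GFP+ area per section normalised to day 0.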

MG63.3 cells [7] = experiment: Ex vivo lung culture metastatic outgrowth, MG63.3; type: cell-based, human
Method in brief: as §1

K7M2 cells [8] = experiment: Spontaneous; type: in vivo, murine; details: orthotopically injected K7M2 cells, 5mg/kg daily IP (Fig 6C)
Method in brief: (§2)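 Cells were injected para-osseously into the proximal tibia: K7M2 into female BALB/c mice, human lines into female SCID-beige mice, 8-10 weeks old; MNNG at 1x10^6 cells. Mice received 5mg/kg IP rapamycin or vehicle daily, 5 days/week. Tumours were measured every 3-4 days and limbs amputated at 1.5-1.7 cm3. Survival ran from amputation, with metastasis confirmed at necropsy; Kaplan-Meier analysis, Gehan-Breslow-Wilcoxon test.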

MG63.3 cells [9] = experiment: Spontaneous; type: in vivo, human; details: orthotopically injected MG63.3 cells, 5mg/kg daily IP (Fig 6D)
Method in brief: as §2

MNNG cells = experiment: Spontaneous; type: in vivo, human; details: orthotopically injected MNNG cells, 5mg/kg daily IP (Fig 6E)
Method in brief: as §2

Compound: CO[C@H]1C[C@@H]2CC[C@@H](C)[C@@](O)(O2)C(=O)C(=O)N2CCCC[C@H]2C(=O)O[C@H]([C@H](C)C[C@@H]2CC[C@@H](O)[C@H](OC)C2)CC(=O)[C@H](C)/C=C(\C)[C@@H](O)[C@@H](OC)C(=O)[C@H](C)C[C@H](C)/C=C/C=C/C=C/1C [rapamycin]
- inhibition of phosphorylation of p70S6K [1]: effectively inhibited phosphorylation of p70S6K
- inhibition of phosphorylation of p70S6K [2]: effectively inhibited phosphorylation of p70S6K
- AUC/dose equivalent value ([3]; mice, 5mg/kg IP, noncompartmental methods, predicted sufficient to inhibit p70S6K phosphorylation and exert anti-metastatic activities): 3,555 [ng*hr/ml]/[mg/kg]
- whole blood concentration maintained ([3]; naïve mice, single IP dose of 5mg/kg, for 24hrs (Fig 3C)): above 0.1 μM
- effect on ds-SL-mCherry reporter expression in vitro (K7M2 cells [4]): no effect on reporter expression
- effect on ds-SL-mCherry reporter expression in vitro (MG63.3 cells [5]): no effect on reporter expression
- metastatic outgrowth in ex vivo lung culture (K7M2 cells [6]; K7M2, 0.1μM rapamycin (Fig 5B, 5C)): robustly inhibited metastatic outgrowth
- metastatic outgrowth in ex vivo lung culture (K7M2 cells [6]; K7M2, 1μM rapamycin (Fig 5B, 5C)): robustly inhibited metastatic outgrowth
- metastatic outgrowth in ex vivo lung culture (MG63.3 cells [7]; MG63.3, 0.1μM rapamycin (Fig 5D, 5E)): robustly inhibited metastatic outgrowth
- metastatic outgrowth in ex vivo lung culture (MG63.3 cells [7]; MG63.3, 1μM rapamycin (Fig 5D, 5E)): robustly inhibited metastatic outgrowth
- survival of mice from time of limb amputation (K7M2 cells [8]): significantly prolonged survival
- survival of mice from time of limb amputation (MG63.3 cells [9]): significantly prolonged survival
- survival of mice from time of limb amputation (MNNG cells): significantly prolonged survival

Source: PMC5161706 (Clinical cancer research : an official journal of the …, 2016)
